“Also recorded” adds a separate entry of the source. Where two headings read alike, the source gives them in different places.

This is an account of results in article PMC7153518 (ACS chemical neuroscience, 2020).

The target of one series is human TRPM8 (Homo sapiens, UniProt Q7Z2W7). Particulars: cited from earlier work.
For series [1], the system named is TRPM8. The following applies: read-out: EC50 previously reported; CHO cells / mouse TRPM8; cited from earlier work.
In another series the target is human TRPM8 (hTRPM8) (Homo sapiens, UniProt Q7Z2W7). The series is classed as cell-based.
The next series addresses human TRPV1 (Homo sapiens, UniProt Q8NER1). The experiment in a line: FLIPR Ca2+ flux assay. The format is cell-based. The following applies: for hTRPV1% activation: normalized to Emax of capsaicin (3 μM); for hTRPV1% inhibition: vs EC80 of capsaicin (0.1 μM). (In general: A change in cytosolic calcium serves as a functional read-out for many receptors and channels.)
For another series, the target named is human TRPA1 (Homo sapiens, UniProt O75762). Briefly: FLIPR Ca2+ flux assay. The series is classed as cell-based. Particulars: for hTRPA1% activation: normalized to Emax of AITC (300 μM); for hTRPA1% inhibition: vs EC80 of AITC (10 μM).
Series [2] concerns icilin-induced WDS in mice. Briefly: Wet dog shakes. The series is classed as in vivo.
Series [3] has as its system Oxaliplatin (OXP)-induced cold allodynia in C57 mice. Briefly: Oxaliplatin-induced cold allodynia, acetone test. The format is in vivo. An outline of the steps:
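Male C57 mice received oxaliplatin (6 mg/kg) on days 1, 3 and 5, with saline and 5% mannitol given i.p., and were tested on day 7. Test compound (DMSO stock diluted in saline, 0.1–1 μg) was injected once into the right hind paw plantar surface. After about 30 min habituation on mesh, acetone-drop cold responses were followed over time. Mean ± SEM, n = 6; one-way ANOVA, Dunnett's.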

A short description of series [4]: Metabolic stability in mouse liver microsomes. The following applies: male, CD-1, mouse. The format is in vitro ADME.
The test system of series [5] is TRPM8. Particulars: read-out: IC50 (whole-cell patch clamp); cited from earlier work. For orientation: In patch-clamp work, channel activity is measured electrically.
The test system of the next series is TRPA1. The following applies: read-out: TRPA1 IC50; vs the effect of 80 μM AITC; cited from earlier work.
Setting [6] is: after single administration of 0.1 and 1 μg.

Chain of human TRPM8 (hTRPM8) (Q7Z2W7 whole entry): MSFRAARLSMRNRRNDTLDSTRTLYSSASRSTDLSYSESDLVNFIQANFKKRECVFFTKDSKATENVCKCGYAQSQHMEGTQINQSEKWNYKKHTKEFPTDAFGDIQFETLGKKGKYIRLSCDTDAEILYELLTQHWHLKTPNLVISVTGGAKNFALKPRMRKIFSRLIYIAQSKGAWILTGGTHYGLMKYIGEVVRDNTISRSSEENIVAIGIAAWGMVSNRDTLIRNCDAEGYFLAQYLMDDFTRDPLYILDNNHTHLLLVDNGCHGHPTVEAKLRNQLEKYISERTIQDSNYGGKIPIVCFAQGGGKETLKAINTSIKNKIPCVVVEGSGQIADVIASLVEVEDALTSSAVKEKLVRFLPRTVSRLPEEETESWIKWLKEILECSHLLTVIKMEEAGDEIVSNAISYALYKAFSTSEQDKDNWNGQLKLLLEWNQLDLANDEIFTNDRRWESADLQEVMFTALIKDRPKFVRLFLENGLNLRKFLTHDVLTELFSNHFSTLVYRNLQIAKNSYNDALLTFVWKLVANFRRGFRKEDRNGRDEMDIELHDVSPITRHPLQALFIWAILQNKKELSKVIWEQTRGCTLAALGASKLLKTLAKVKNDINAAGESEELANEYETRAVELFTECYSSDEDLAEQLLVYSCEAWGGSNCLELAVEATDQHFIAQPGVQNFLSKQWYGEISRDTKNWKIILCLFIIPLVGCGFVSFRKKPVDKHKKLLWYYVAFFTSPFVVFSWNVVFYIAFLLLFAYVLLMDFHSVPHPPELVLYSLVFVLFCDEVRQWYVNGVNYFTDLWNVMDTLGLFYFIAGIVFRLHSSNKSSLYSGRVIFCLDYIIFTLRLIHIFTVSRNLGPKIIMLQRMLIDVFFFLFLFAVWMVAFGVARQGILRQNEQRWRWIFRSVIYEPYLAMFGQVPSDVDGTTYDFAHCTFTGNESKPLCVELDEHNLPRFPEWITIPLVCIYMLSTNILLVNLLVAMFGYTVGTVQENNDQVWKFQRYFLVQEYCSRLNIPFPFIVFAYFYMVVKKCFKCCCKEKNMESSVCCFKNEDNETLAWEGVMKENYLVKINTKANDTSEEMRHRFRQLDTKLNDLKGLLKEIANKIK
Chain of human TRPM8 (Q7Z2W7 whole entry): as above
Chain of human TRPA1 (O75762 whole entry): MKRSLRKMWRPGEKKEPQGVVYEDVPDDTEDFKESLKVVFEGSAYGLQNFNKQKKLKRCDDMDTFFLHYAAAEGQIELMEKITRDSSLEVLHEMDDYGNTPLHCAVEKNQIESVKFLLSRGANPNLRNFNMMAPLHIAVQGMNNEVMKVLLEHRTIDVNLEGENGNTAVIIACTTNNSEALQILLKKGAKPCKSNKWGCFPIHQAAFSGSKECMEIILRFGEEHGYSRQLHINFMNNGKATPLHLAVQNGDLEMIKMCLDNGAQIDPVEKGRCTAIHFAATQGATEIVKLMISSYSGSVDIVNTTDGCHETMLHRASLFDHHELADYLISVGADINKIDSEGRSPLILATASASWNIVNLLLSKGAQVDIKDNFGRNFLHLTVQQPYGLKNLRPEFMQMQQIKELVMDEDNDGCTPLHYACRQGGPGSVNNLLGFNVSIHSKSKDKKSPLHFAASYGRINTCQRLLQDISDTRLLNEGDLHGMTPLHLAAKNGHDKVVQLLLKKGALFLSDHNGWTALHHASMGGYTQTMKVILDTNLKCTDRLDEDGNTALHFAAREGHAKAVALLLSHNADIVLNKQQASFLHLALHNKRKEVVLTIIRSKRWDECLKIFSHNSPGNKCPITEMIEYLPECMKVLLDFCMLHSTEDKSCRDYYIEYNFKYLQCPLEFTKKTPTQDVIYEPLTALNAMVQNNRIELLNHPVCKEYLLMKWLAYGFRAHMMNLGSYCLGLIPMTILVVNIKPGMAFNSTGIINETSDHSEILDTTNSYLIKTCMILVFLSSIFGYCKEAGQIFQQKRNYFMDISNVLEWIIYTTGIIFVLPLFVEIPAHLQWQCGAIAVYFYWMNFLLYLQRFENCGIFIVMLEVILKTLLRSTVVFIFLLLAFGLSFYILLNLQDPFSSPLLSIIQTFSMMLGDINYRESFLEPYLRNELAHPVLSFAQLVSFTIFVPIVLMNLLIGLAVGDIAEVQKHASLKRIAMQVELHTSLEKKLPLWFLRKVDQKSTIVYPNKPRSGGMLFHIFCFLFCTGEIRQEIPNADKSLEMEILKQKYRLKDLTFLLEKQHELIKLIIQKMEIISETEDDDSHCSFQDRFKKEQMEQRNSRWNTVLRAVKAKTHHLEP
Chain of human TRPV1 (Q8NER1 whole entry): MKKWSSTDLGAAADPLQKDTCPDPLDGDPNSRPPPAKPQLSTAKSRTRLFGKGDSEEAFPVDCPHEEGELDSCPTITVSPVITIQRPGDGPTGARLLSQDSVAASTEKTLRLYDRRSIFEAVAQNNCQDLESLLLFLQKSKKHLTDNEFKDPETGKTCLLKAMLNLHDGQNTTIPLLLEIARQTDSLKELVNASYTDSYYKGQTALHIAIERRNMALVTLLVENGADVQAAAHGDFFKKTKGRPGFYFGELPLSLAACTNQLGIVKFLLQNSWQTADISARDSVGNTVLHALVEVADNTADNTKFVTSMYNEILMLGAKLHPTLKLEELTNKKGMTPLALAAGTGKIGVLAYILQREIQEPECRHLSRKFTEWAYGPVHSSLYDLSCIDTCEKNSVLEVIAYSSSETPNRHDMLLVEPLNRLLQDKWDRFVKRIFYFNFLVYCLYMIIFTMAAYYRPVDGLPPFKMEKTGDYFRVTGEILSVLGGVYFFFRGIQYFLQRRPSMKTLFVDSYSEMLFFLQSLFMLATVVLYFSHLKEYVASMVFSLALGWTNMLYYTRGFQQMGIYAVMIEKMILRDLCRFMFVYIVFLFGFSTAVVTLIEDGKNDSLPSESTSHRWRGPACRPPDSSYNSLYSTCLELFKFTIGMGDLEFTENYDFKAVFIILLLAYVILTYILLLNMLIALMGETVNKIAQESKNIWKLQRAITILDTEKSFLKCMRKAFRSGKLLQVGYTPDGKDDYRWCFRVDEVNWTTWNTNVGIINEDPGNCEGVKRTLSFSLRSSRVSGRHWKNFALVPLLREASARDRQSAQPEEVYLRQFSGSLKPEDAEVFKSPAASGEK

Regarding `O=C(O)c1ccc(S(=O)(=O)N(Cc2ccc(OC(F)(F)F)cc2)c2ncc(C(F)(F)F)cc2Cl)cc1` [RQ-00203078], on human TRPM8 (read-out: reported potency at hTRPM8), the IC50 is less than 10 nM.

Regarding `O=C1NC(c2cccc([N+](=O)[O-])c2)=CCN1c1ccccc1O` [icilin, 3-(2-hydroxyphenyl)-6-(3-nitrophenyl)-3,4-dihydropyrimidin-2(1H)-one], the concentration for a half-maximal effect (EC50) in the series with TRPM8 [1] was 120 to 200 nM.

On to `CC1CCC(C(C)C)C(NC(=O)c2ccc(-c3ccccc3)cc2)C1` (centres unmarked) [Compound 2, N-(2-Isopropyl-5-methylcyclohexyl)-[1,1′-biphenyl]-4-carboxamide], for which the “increase of hTRPM8 activity relative to 1” value at human TRPM8 (hTRPM8) (ratio of IC50 values) was determined as 30 fold.

On to `O=C(NC12CC3CC(CC(C3)C1)C2)c1ccc(-c2ccccc2)cc1` [Compound 15, N-(Adamantan-1-yl)-[1,1′-biphenyl]-4-carboxamide], for which the figures for the hTRPV1% activation at human TRPV1 (concn tested 30 nM) and at human TRPV1 (concn tested 300 nM) were 1.0 ± 0.2% and 1 ± 2%, respectively. Further, the figures for the hTRPA1% activation at human TRPA1 (concn tested 30 nM) and at human TRPA1 (concn tested 300 nM) were −2.6 ± 0.5% and −1.5 ± 0.4%, respectively.

For `O=C(NC1CCC2(CCCCC2)CC1)c1ccc(-c2ccccc2)cc1` [Compound 13, N-(Spiro[5.5]undecan-3-yl)-[1,1′-biphenyl]-4-carboxamide], the hTRPV1% activation is −1.0 ± 0.4% at human TRPV1 (concn tested 100 nM) and 0.7 ± 0.2% on human TRPV1 (concn tested 1 μM). The values for the hTRPA1% activation at human TRPA1 (concn tested 100 nM) and at human TRPA1 (concn tested 1 μM) were 0.2 ± 0.5% and −0.2 ± 1.1%, respectively.

Turning to `O=C(NC1CCC2(CCCC2)CC1)c1ccc(-c2ccccc2)cc1` [Compound 14, N-(Spiro[4.5]decan-8-yl)-[1,1′-biphenyl]-4-carboxamide], the “inhibition of WDS at the highest dose” value in series [2] (50 mg/kg s.c., compared with gabapentin 25 mg/kg s.c.) is listed as “efficacy comparable to that observed with a standard analgesic dose of gabapentin”. In [2] (1, 30 and 50 mg/kg s.c. 30 min before icilin 10 mg/kg i.p., WDS counted over 30 min, n = 6), the “effect on icilin-triggered wet dog shakes” value was “dose-dependently blocks; also recorded: marked, dose-dependent antinociceptive behavior”. The “effect on OXP effects at 60 min” value in [3] (60 min after administration) is “significantly suppresses OXP effects”. In addition, the “time at which attenuated cold allodynia is evident” value in [3] (setting [6]) was 15 min. In addition, the “time of maximum inhibition of cold allodynia” value in series [3] (setting [6]) stood at 30 min. Moreover, the hTRPV1% activation worked out at 1 ± 1% on human TRPV1 (concn tested 3 nM) and 1 ± 2% on human TRPV1 (concn tested 30 nM). The same compound gave an intrinsic clearance (microsomal CLint) at 1 μM in series [4] (liver microsomes) of 45.5 µL/min/mg. For the same compound, the hTRPA1% activation at human TRPA1 (concn tested 3 nM) was −0.8 ± 0.4%; at human TRPA1 (concn tested 30 nM), 0.1 ± 1.2%. Also, at human TRPM8 (hTRPM8) (3 nM compound vs maximal (100 μM) menthol), the “effect on menthol-evoked TRPM8-mediated Ca2+ entry” value was “significantly (P < 0.01) reduce”. Besides, on human TRPM8 (hTRPM8) (icilin 500 nM), the “effect on icilin-induced Ca2+ influx at higher concentrations” value is “nearly abolishes”.

With `COc1cc(CN(CCN)C(=O)OC(C)c2ccccc2)ccc1OCc1ccccc1` (centres unmarked) [PBMC], in the series with TRPM8 [5], the IC50 was 0.4 to 0.6 nM.

Consider `O=C(N[C@H]1CC[C@@H]2CCCC[C@@H]2C1)c1ccc(-c2ccccc2)cc1` (racemic) [Compound 12, N-((2SR,9RS,10SR)-Decahydronaphthalen-2-yl)-[1,1′-biphenyl]-4-carboxamide], for which, on human TRPV1 (concn tested 3 nM), the hTRPV1% activation amounted to 2 ± 1% and the hTRPV1% inhibition is recorded as −12 ± 3%. At human TRPV1 (concn tested 30 nM), the hTRPV1% activation amounted to 3 ± 1% and the hTRPV1% inhibition is 1.0 ± 2%. In addition, on human TRPA1 (concn tested 3 nM), the hTRPA1% activation was −2.3 ± 1.0% and the hTRPA1% inhibition was −0.3 ± 3%. For the same compound, at human TRPA1 (concn tested 30 nM), the hTRPA1% activation is given as −2.1 ± 0.5% and the hTRPA1% inhibition came to 5 ± 9%. In addition, on human TRPM8 (hTRPM8) (ratio of IC50 values), the “higher potency than the diastereomeric mixture (10)” value is listed as 4 fold.

For the compound `O=C(NC1CCCc2ccccc21)c1ccc(-c2ccccc2)cc1` (centres unmarked) [Compound 9, N-(1,2,3,4-Tetrahydronaphthalen-1-yl)-[1,1′-biphenyl]-4-carbox-amide], on human TRPM8 (hTRPM8) (ratio of IC50 values), the “loss of potency vs 8” value is 3 fold.

`Cl.Cl.Cl.Cl.Cl.Cl.N.N.N.N.N.N.N.N.N.N.N.N.N.N.[O-2].[O-2].[Ru+3].[Ru+3].[Ru+4]` [ruthenium red, reference compound]: the IC50 with TRPA1 is 29 ± 6 nM; at human TRPA1 (read-out: TRPA1 IC50, vs AITC (10 μM)-activated [Ca2+]i release), 162 ± 33 nM.

As for `C[C@H](c1ccc(F)cc1)N(Cc1cccc(C(=O)O)c1)C(=O)c1cnc2ccccc2c1` [PF-05105679], the IC50 at human TRPM8 (read-out: human TRPM8 IC50, WS-12-mediated activation) is 181 ± 7.21 nM; at human TRPM8 (read-out: human TRPM8 IC50, voltage-mediated activation), 103 ± 29.4 nM.

`C[C@]12CC[C@H]3[C@@H](CCC4=CC(=O)CC[C@@]43C)[C@@H]1CC[C@@H]2O` [testosterone, reference compound] displayed a microsomal CLint in series [4] (microsomes) of 372 µL/min/mg.

As to `O=C(NC1CCCCCC1)c1ccc(-c2ccccc2)cc1` [Compound 5, N-Cycloheptyl-[1,1′-biphenyl]-4-Carboxamide], the hTRPV1% activation at human TRPV1 (concn tested 100 nM) was 0.0 ± 1.0%; at human TRPV1 (concn tested 1 μM), 0.6 ± 1.5%. Moreover, the hTRPA1% activation at human TRPA1 (concn tested 100 nM) is on record as 0.1 ± 0.7%; on human TRPA1 (concn tested 1 μM), 0.8 ± 0.5%. In addition, the “improvement of hTRPM8 potency relative to 2” value at human TRPM8 (hTRPM8) (ratio of IC50 values) is 8–9 fold.

Take `O=C(NC1CCc2ccccc2C1)c1ccc(-c2ccccc2)cc1` (centres unmarked) [Compound 11, N-(1,2,3,4-Tetrahydronaphthalen-2-yl)-[1,1′-biphenyl]-4-carbox-amide]: at human TRPV1 (concn tested 100 nM), the hTRPV1% activation is reported as −1.8 ± 0.9% and the hTRPV1% inhibition is recorded as −3.1 ± 0.6%. For the same compound, at human TRPV1 (concn tested 1 μM), the hTRPV1% activation is given as −0.7 ± 1.5% and the hTRPV1% inhibition was determined as 13 ± 3%. At human TRPA1 (concn tested 100 nM), the hTRPA1% activation is reported as −0.1 ± 0.5% and the hTRPA1% inhibition is 3 ± 6%. Moreover, on human TRPA1 (concn tested 1 μM), the hTRPA1% activation is −0.8 ± 0.6% and the hTRPA1% inhibition came out at 4 ± 1%. For the same compound, on human TRPM8 (hTRPM8) (ratio of IC50 values), the “decrease of hTRPM8 potency (vs 10)” value turned out to be 9 fold.

For `O=C(NC1CCCCCCC1)c1ccc(-c2ccccc2)cc1` [Compound 7, N-Cyclooctyl-[1,1′-biphenyl]-4-carboxamide], the hTRPV1% activation on human TRPV1 (concn tested 100 nM) was −1.9 ± 0.7%; at human TRPV1 (concn tested 1 μM) it was −3.2 ± 0.6%. For the same compound, the hTRPA1% activation was −1.0 ± 0.1% on human TRPA1 (concn tested 100 nM) and −1.5 ± 0.9% on human TRPA1 (concn tested 1 μM). Besides, at human TRPM8 (hTRPM8) (ratio of IC50 values), the “improvement of hTRPM8 potency relative to 2” value is on record as 8–9 fold.

For the compound `O=C(NC1CCC2CCCCC2C1)c1ccc(-c2ccccc2)cc1` (centres unmarked) [Compound 10, N-(Decahydronaphthalen-2-yl)-[1,1′-biphenyl]-4-carboxamide], the inhibition at 0.1 µM on human TRPV1 (HEK293, read-out: hTRPV1% inhibition) was found to be 2 ± 3%. The hTRPV1% activation at human TRPV1 (concn tested 10 nM) worked out at 2.4 ± 0.8%; on human TRPV1 (concn tested 100 nM) it was 2.3 ± 0.9%. The hTRPA1% activation at human TRPA1 (concn tested 10 nM) was 0.2 ± 0.4%; on human TRPA1 (concn tested 100 nM), −1.1 ± 0.2%. Further, the “enhancement of TRPM8 potency relative to 8” value on human TRPM8 (hTRPM8) (ratio of IC50 values) is 3500 fold. The “higher potency than cycloheptyl 5 and cyclooctyl 7” value on human TRPM8 (hTRPM8) (ratio of IC50 values) is 10 fold.

A word on the EC50: it is the concentration needed to bring the measured effect to its halfway point. For orientation: microsomal CLint means the capacity of the preparation to metabolise the compound, expressed as a volume cleared per time. Low readings indicate slow turnover, high ones rapid turnover. One may read the inhibition as the relative decrease from the control value, in per cent.
